ChEMBL document CHEMBL5376013, “Design, synthesis and biological evaluation of novel morpholinopyrimidine-5-carbonitrile derivatives as dual PI3K/mTOR inhibitors” (RSC Med Chem, 2024)

Experiments:
Format in all cases: functional
Settings in all cases: read-out: GI
[1] = tested on: HL-60; experiment: Antitumor activity against human HL-60 cells assessed as growth inhibition at 10 uM relative to control
Summary of the method: (§1)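 After drug addition, plates were incubated 48 h at 37 °C under 5% CO2. Adherent cells were fixed with cold TCA (10% final, 60 min, 4 °C) and suspension cells with 16% final TCA. Staining used 0.4% SRB in 1% acetic acid, solubilized in 10 mM trizma, read at A515. Percent growth was calculated from time-zero, control and treated absorbances.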

[2] = tested on: HCT-15; experiment: Antitumor activity against human HCT-15 cells assessed as growth inhibition at 10 uM relative to control; summary of the method: as §1
[3] = tested on: DU-145; experiment: Antitumor activity against human DU-145 cells assessed as growth inhibition at 10 uM relative to control; summary of the method: as §1
[4] = tested on: SK-MEL-2; experiment: Antitumor activity against human SK-MEL-2 cells assessed as growth inhibition at 10 uM relative to control; summary of the method: as §1
[5] = tested on: U-251; experiment: Antitumor activity against human U-251 cells assessed as growth inhibition at 10 uM relative to control
Summary of the method: (§2)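 Drug exposure 48 h at 37 °C, 5% CO2. Adherent cells fixed with cold TCA (10% final), suspension cells with TCA (16% final). Stained with 0.4% SRB in 1% acetic acid, dissolved in 10 mM Tris, A515. Growth relative to time-zero and untreated control.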

[6] = tested on: 786-0; experiment: Antitumor activity against human 786-0 cells assessed as growth inhibition at 10 uM relative to control; summary of the method: as §1
[7] = tested on: HCT-116; experiment: Antitumor activity against human HCT-116 cells assessed as growth inhibition at 10 uM relative to control; summary of the method: as §1
[8] = tested on: HOP-62; experiment: Antitumor activity against human HOP-62 cells assessed as growth inhibition at 10 uM relative to control; summary of the method: as §1
[9] = tested on: OVCAR-4; experiment: Antitumor activity against human OVCAR-4 cells assessed as growth inhibition at 10 uM relative to control; summary of the method: as §1
[10] = tested on: SNB-19; experiment: Antitumor activity against human SNB-19 cells assessed as growth inhibition at 10 uM relative to control; summary of the method: as §2
[11] = tested on: SK-MEL-5; experiment: Antitumor activity against human SK-MEL-5 cells assessed as growth inhibition at 10 uM relative to control; summary of the method: as §2
[12] = tested on: EKVX; experiment: Antitumor activity against human EKVX cells assessed as growth inhibition at 10 uM relative to control; summary of the method: as §1
[13] = tested on: IGROV-1; experiment: Antitumor activity against human IGROV-1 cells assessed as growth inhibition at 10 uM relative to control; summary of the method: as §1
[14] = tested on: K562; experiment: Antitumor activity against human K562 cells assessed as growth inhibition at 10 uM relative to control; summary of the method: as §1
[15] = tested on: MDA-MB-231; experiment: Antitumor activity against human MDA-MB-231 cells assessed as growth inhibition at 10 uM relative to control; summary of the method: as §1
[16] = tested on: M14; experiment: Antitumor activity against human M14 cells assessed as growth inhibition at 10 uM relative to control; summary of the method: as §1
[17] = tested on: OVCAR-8; experiment: Antitumor activity against human OVCAR-8 cells assessed as growth inhibition at 10 uM relative to control; summary of the method: as §1
[18] = tested on: RXF 393; experiment: Antitumor activity against human RXF 393 cells assessed as growth inhibition at 10 uM relative to control; summary of the method: as §1
[19] = tested on: UACC-257; experiment: Antitumor activity against human UACC-257 cells assessed as growth inhibition at 10 uM relative to control; summary of the method: as §2
[20] = tested on: SK-OV-3; experiment: Antitumor activity against human SK-OV-3 cells assessed as growth inhibition at 10 uM relative to control; summary of the method: as §2
[21] = tested on: CAKI-1; experiment: Antitumor activity against human CAKI-1 cells assessed as growth inhibition at 10 uM relative to control; summary of the method: as §1
[22] = tested on: SF-268; experiment: Antitumor activity against human SF-268 cells assessed as growth inhibition at 10 uM relative to control; summary of the method: as §1
[23] = tested on: HCC 2998; experiment: Antitumor activity against human HCC 2998 cells assessed as growth inhibition at 10 uM relative to control; summary of the method: as §1
[24] = tested on: MDA-MB-435; experiment: Antitumor activity against human MDA-MB-435 cells assessed as growth inhibition at 10 uM relative to control; summary of the method: as §1
[25] = tested on: A549; experiment: Antitumor activity against human A549 cells assessed as growth inhibition at 10 uM relative to control; summary of the method: as §1
[26] = tested on: SF-295; experiment: Antitumor activity against human SF-295 cells assessed as growth inhibition at 10 uM relative to control; summary of the method: as §1
[27] = tested on: SF-539; experiment: Antitumor activity against human SF-539 cells assessed as growth inhibition at 10 uM relative to control; summary of the method: as §1
[28] = tested on: BT-549; experiment: Antitumor activity against human BT-549 cells assessed as growth inhibition at 10 uM relative to control; summary of the method: as §1
[29] = tested on: Hs-578T; experiment: Antitumor activity against human Hs-578T cells assessed as growth inhibition at 10 uM relative to control; summary of the method: as §1
[30] = tested on: MCF7; experiment: Antitumor activity against human MCF7 cells assessed as growth inhibition at 10 uM relative to control; summary of the method: as §1
[31] = tested on: PC-3; experiment: Antitumor activity against human PC-3 cells assessed as growth inhibition at 10 uM relative to control; summary of the method: as §1
[32] = tested on: NCI-H226; experiment: Antitumor activity against human NCI-H226 cells assessed as growth inhibition at 10 uM relative to control; summary of the method: as §1
[33] = tested on: LOX IMVI; experiment: Antitumor activity against human LOX IMVI cells assessed as growth inhibition at 10 uM relative to control; summary of the method: as §1
[34] = tested on: UO-31; experiment: Antitumor activity against human UO-31 cells assessed as growth inhibition at 10 uM relative to control; summary of the method: as §2
[35] = tested on: MOLT-4; experiment: Antitumor activity against human MOLT-4 cells assessed as growth inhibition at 10 uM relative to control; summary of the method: as §1
[36] = tested on: NCI-H322M; experiment: Antitumor activity against human NCI-H322M cells assessed as growth inhibition at 10 uM relative to control; summary of the method: as §1
[37] = tested on: OVCAR-3; experiment: Antitumor activity against human OVCAR-3 cells assessed as growth inhibition at 10 uM relative to control; summary of the method: as §1
[38] = tested on: NCI-H522; experiment: Antitumor activity against human NCI-H522 cells assessed as growth inhibition at 10 uM relative to control; summary of the method: as §1
[39] = tested on: COLO 205; experiment: Antitumor activity against human COLO 205 cells assessed as growth inhibition at 10 uM relative to control; summary of the method: as §1
[40] = tested on: HOP-92; experiment: Antitumor activity against human HOP-92 cells assessed as growth inhibition at 10 uM relative to control; summary of the method: as §1
[41] = tested on: NCI-H23; experiment: Antitumor activity against human NCI-H23 cells assessed as growth inhibition at 10 uM relative to control; summary of the method: as §1
[42] = tested on: A498; experiment: Antitumor activity against human A498 cells assessed as growth inhibition at 10 uM relative to control; summary of the method: as §1
[43] = tested on: OVCAR-5; experiment: Antitumor activity against human OVCAR-5 cells assessed as growth inhibition at 10 uM relative to control; summary of the method: as §1
[44] = tested on: TK-10; experiment: Antitumor activity against human TK-10 cells assessed as growth inhibition at 10 uM relative to control; summary of the method: as §2
[45] = tested on: SR; experiment: Antitumor activity against human SR cells assessed as growth inhibition at 10 uM relative to control; summary of the method: as §2
[46] = tested on: SNB-75; experiment: Antitumor activity against human SNB-75 cells assessed as growth inhibition at 10 uM relative to control; summary of the method: as §2

Structure (SMILES): CSc1nc(Cl)c(C#N)c(-c2ccc(Cl)cc2)n1
- inhibition of growth at 10 µM [1]: < 1%
- inhibition of growth at 10 µM [2]: < 1%
- inhibition of growth at 10 µM [3]: < 1%
- inhibition of growth at 10 µM [4]: < 1%
- inhibition of growth at 10 µM [5]: < 1%
- inhibition of growth at 10 µM [6]: < 1%
- inhibition of growth at 10 µM [7]: < 1%
- inhibition of growth at 10 µM [8]: < 1%
- inhibition of growth at 10 µM [9]: < 1%
- inhibition of growth at 10 µM [10]: < 1%
- inhibition of growth at 10 µM [11]: < 1%
- inhibition of growth at 10 µM [12]: < 1%
- inhibition of growth at 10 µM [13]: < 1%
- inhibition of growth at 10 µM [14]: 44.5%
- inhibition of growth at 10 µM [15]: < 1%
- inhibition of growth at 10 µM [16]: < 1%
- inhibition of growth at 10 µM [17]: < 1%
- inhibition of growth at 10 µM [18]: < 1%
- inhibition of growth at 10 µM [19]: < 1%
- inhibition of growth at 10 µM [20]: < 1%
- inhibition of growth at 10 µM [21]: < 1%
- inhibition of growth at 10 µM [22]: < 1%
- inhibition of growth at 10 µM [23]: < 1%
- inhibition of growth at 10 µM [24]: < 1%
- inhibition of growth at 10 µM [25]: < 1%
- inhibition of growth at 10 µM [26]: < 1%
- inhibition of growth at 10 µM [27]: < 1%
- inhibition of growth at 10 µM [28]: 11.2%
- inhibition of growth at 10 µM [29]: < 1%
- inhibition of growth at 10 µM [30]: 1%
- inhibition of growth at 10 µM [31]: < 1%
- inhibition of growth at 10 µM [32]: < 1%
- inhibition of growth at 10 µM [33]: < 1%
- inhibition of growth at 10 µM [34]: < 1%
- inhibition of growth at 10 µM [35]: 27.6%
- inhibition of growth at 10 µM [36]: < 1%
- inhibition of growth at 10 µM [37]: < 1%
- inhibition of growth at 10 µM [38]: < 1%
- inhibition of growth at 10 µM [39]: < 1%
- inhibition of growth at 10 µM [40]: < 1%
- inhibition of growth at 10 µM [41]: < 1%
- inhibition of growth at 10 µM [42]: < 1%
- inhibition of growth at 10 µM [43]: < 1%
- inhibition of growth at 10 µM [44]: < 1%
- inhibition of growth at 10 µM [45]: 58.5%
- inhibition of growth at 10 µM [46]: 26.8%
